ChEMBL document CHEMBL1142894, “Preparation of 5-aryl-3-alkylthio-l,2,4-triazoles and corresponding sulfones with antiinflammatory-analgesic activity” (Bioorg Med Chem, 2007)
The source made the active and inactive calls. The rule behind the calls is not given here.

Experiments:
Mus musculus [1] = assay: Analgesic activity against p-benzoquinone-induced abdominal constriction in Swiss albino mouse assessed as number of writhings at 200 mg/kg, po; format: functional, Abdomen
In short: (§1)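 Test samples given orally in 0.5% CMC; vehicle to controls. 60 min later, 2.5% (v/v) p-benzoquinone in distilled water, 0.1 ml/10 g, given i.p. Mice housed singly; writhes counted for 15 min starting 5 min after injection. Activity is % change from vehicle controls. n = 6; mean ± SEM.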

Mus musculus [2] = assay: Inhibition of carrageenan-induced paw edema in Swiss albino mouse at 50 mg/kg, po after 90 mins relative to control; format: functional; conditions: 1.5 h
In short: (§2)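 Mice, n = 6 per group. Test agent given orally as a suspension in 0.5% sodium CMC in distilled water; controls received vehicle only. Afterwards, 0.5 mg/25 ll carrageenan in saline (154 mM NaCl) injected subplantar into the right hind paw, saline into the left. Right-minus-left footpad thickness measured by dial gauge caliper every 90 min for 6 h. Inhibition is relative to vehicle-control group means.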

Mus musculus [3] = assay: Analgesic activity against p-benzoquinone-induced abdominal constriction in Swiss albino mouse assessed as number of writhings at 25 mg/kg, po; format: functional, Abdomen; in short: as §1
Mus musculus [4] = assay: Inhibition of carrageenan-induced paw edema in Swiss albino mouse at 200 mg/kg, po after 90 mins relative to control; format: functional; conditions: 1.5 h
In short: (§3)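 Oral dosing in 0.5% CMC; vehicle to controls. Then carrageenan (0.5 mg/25 ll, freshly suspended in 154 mM saline) injected into the right hind paw subplantar tissue; saline into the left paw. Right-left footpad thickness difference measured by dial gauge calliper every 90 min over 6 h. Inhibition % is relative to vehicle control. n = 6; mean ± SEM.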

Mus musculus [5] = assay: Antiinflammatory activity against carrageenan-induced paw edema in Swiss albino mouse assessed as swelling thickness at 200 mg/kg, po after 360 mins; format: functional; in short: as §3
Mus musculus [6] = assay: Inhibition of carrageenan-induced paw edema in Swiss albino mouse at 25 mg/kg, po after 270 mins relative to control; format: functional; conditions: 4.5 h; in short: as §3
Mus musculus [7] = assay: Gastric-ulcerogenic effect in Swiss albino mouse assessed as lesions at 25 mg/kg, po; format: functional, organism-based; set-up: dose 25 mg/kg
In short: (§4)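 Mice killed under deep ether anesthesia 3 h after the writhing test; the oral dose in 0.5% CMC was the one used in that test. Stomachs removed, opened along the great curvature and examined under a dissecting microscope for lesions or bleeding. Reported as ratio of ulceration; n = 6.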

Mus musculus [8] = assay: Inhibition of carrageenan-induced paw edema in Swiss albino mouse at 100 mg/kg, po after 360 mins relative to control; format: functional; conditions: 6 h; in short: as §3
Mus musculus [9] = assay: Acute toxicity in Swiss albino mouse assessed as lethal effect at 200 mg/kg/day, po after 72 hrs; format: organism-based; set-up: route oral; conditions: in vivo
In short: (§5)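 Oral single dose suspended in 0.5% carboxymethylcellulose, given after a 24 h fast; food and water returned 1 h after dosing. Vehicle-only controls. Mice observed at 1 h, then once daily for 72 h, for toxic signs and mortality.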

Mus musculus [10] = assay: Antiinflammatory activity against carrageenan-induced paw edema in Swiss albino mouse assessed as swelling thickness at 50 mg/kg, po after 90 mins; format: functional; in short: as §3
Mus musculus [11] = assay: Inhibition of p-benzoquinone-induced writhing in Swiss albino mouse at 200 mg/kg, po relative to control; format: functional
In short: (§6)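 Mice, n = 6 per group, dosed orally with a suspension in 0.5% sodium CMC. 60 min later, 0.1 ml/10 g of 2.5% […] p-benzoquinone in distilled water given ip. Abdominal writhes counted per animal for 15 min, starting 5 min after injection. Expressed as % change in mean writhing count versus vehicle controls.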

Mus musculus [12] = assay: Inhibition of carrageenan-induced paw edema in Swiss albino mouse at 200 mg/kg, po after 360 mins relative to control; format: functional; conditions: 6 h; in short: as §3
Mus musculus [13] = assay: Inhibition of carrageenan-induced paw edema in Swiss albino mouse at 50 mg/kg, po after 180 mins relative to control; format: functional; conditions: 3 h; in short: as §3
Mus musculus [14] = assay: Antiinflammatory activity against carrageenan-induced paw edema in Swiss albino mouse assessed as swelling thickness at 25 mg/kg, po after 90 mins; format: functional; in short: as §3
Mus musculus [15] = assay: Acute toxicity in Swiss albino mouse assessed as lethal effect at 100 mg/kg/day, po after 72 hrs; format: organism-based; set-up: route oral; conditions: in vivo; in short: as §5
Mus musculus [16] = assay: Inhibition of carrageenan-induced paw edema in Swiss albino mouse at 25 mg/kg, po after 360 mins relative to control; format: functional; conditions: 6 h; in short: as §3
Mus musculus [17] = assay: Antiinflammatory activity against carrageenan-induced paw edema in Swiss albino mouse assessed as swelling thickness at 200 mg/kg, po after 270 mins; format: functional; in short: as §3
Mus musculus [18] = assay: Antiinflammatory activity against carrageenan-induced paw edema in Swiss albino mouse assessed as swelling thickness at 100 mg/kg, po after 270 mins; format: functional; in short: as §3
Mus musculus [19] = assay: Inhibition of carrageenan-induced paw edema in Swiss albino mouse at 100 mg/kg, po after 180 mins relative to control; format: functional; conditions: 3 h; in short: as §3
Mus musculus [20] = assay: Antiinflammatory activity against carrageenan-induced paw edema in Swiss albino mouse assessed as swelling thickness at 50 mg/kg, po after 270 mins; format: functional; in short: as §3
Mus musculus [21] = assay: Antiinflammatory activity against carrageenan-induced paw edema in Swiss albino mouse assessed as swelling thickness at 25 mg/kg, po after 360 mins; format: functional; in short: as §3
Mus musculus [22] = assay: Inhibition of carrageenan-induced paw edema in Swiss albino mouse at 25 mg/kg, po after 180 mins relative to control; format: functional; conditions: 3 h; in short: as §3
Mus musculus [23] = assay: Inhibition of carrageenan-induced paw edema in Swiss albino mouse at 25 mg/kg, po after 90 mins relative to control; format: functional; conditions: 1.5 h; in short: as §3
Mus musculus [24] = assay: Inhibition of carrageenan-induced paw edema in Swiss albino mouse at 100 mg/kg, po after 90 mins relative to control; format: functional; conditions: 1.5 h; in short: as §3
Mus musculus [25] = assay: Inhibition of carrageenan-induced paw edema in Swiss albino mouse at 200 mg/kg, po after 270 mins relative to control; format: functional; conditions: 4.5 h; in short: as §3
Mus musculus [26] = assay: Antiinflammatory activity against carrageenan-induced paw edema in Swiss albino mouse assessed as swelling thickness at 100 mg/kg, po after 360 mins; format: functional; in short: as §3
Mus musculus [27] = assay: Antiinflammatory activity against carrageenan-induced paw edema in Swiss albino mouse assessed as swelling thickness at 50 mg/kg, po after 360 mins; format: functional; in short: as §3
Mus musculus [28] = assay: Antiinflammatory activity against carrageenan-induced paw edema in Swiss albino mouse assessed as swelling thickness at 100 mg/kg, po after 180 mins; format: functional; in short: as §3
Mus musculus [29] = assay: Antiinflammatory activity against carrageenan-induced paw edema in Swiss albino mouse assessed as swelling thickness at 25 mg/kg, po after 270 mins; format: functional; in short: as §3
Mus musculus [30] = assay: Inhibition of p-benzoquinone-induced writhing in Swiss albino mouse at 100 mg/kg, po relative to control; format: functional; in short: as §6
Mus musculus [31] = assay: Analgesic activity against p-benzoquinone-induced abdominal constriction in Swiss albino mouse assessed as number of writhings at 50 mg/kg, po; format: functional, Abdomen; in short: as §1
Mus musculus [32] = assay: Antiinflammatory activity against carrageenan-induced paw edema in Swiss albino mouse assessed as swelling thickness at 200 mg/kg, po after 180 mins; format: functional; in short: as §3
Mus musculus [33] = assay: Antiinflammatory activity against carrageenan-induced paw edema in Swiss albino mouse assessed as swelling thickness at 200 mg/kg, po after 90 mins; format: functional; in short: as §3
Mus musculus [34] = assay: Acute toxicity in Swiss albino mouse assessed as lethal effect at 50 mg/kg/day, po after 72 hrs; format: organism-based; set-up: route oral; conditions: in vivo; in short: as §5
Mus musculus [35] = assay: Antiinflammatory activity against carrageenan-induced paw edema in Swiss albino mouse assessed as swelling thickness at 50 mg/kg, po after 180 mins; format: functional; in short: as §3
Mus musculus [36] = assay: Gastric-ulcerogenic effect in Swiss albino mouse assessed as lesions at 50 mg/kg, po; format: functional, organism-based; set-up: dose 50 mg/kg; in short: as §4
Mus musculus [37] = assay: Inhibition of carrageenan-induced paw edema in Swiss albino mouse at 50 mg/kg, po after 270 mins relative to control; format: functional; conditions: 4.5 h; in short: as §2
Mus musculus [38] = assay: Inhibition of p-benzoquinone-induced writhing in Swiss albino mouse at 50 mg/kg, po relative to control; format: functional; in short: as §6
Mus musculus [39] = assay: Antiinflammatory activity against carrageenan-induced paw edema in Swiss albino mouse assessed as swelling thickness at 100 mg/kg, po after 90 mins; format: functional; in short: as §3
Mus musculus [40] = assay: Inhibition of carrageenan-induced paw edema in Swiss albino mouse at 50 mg/kg, po after 360 mins relative to control; format: functional; conditions: 6 h; in short: as §2
Mus musculus [41] = assay: Acute toxicity in Swiss albino mouse assessed as lethal effect at 25 mg/kg/day, po after 72 hrs; format: organism-based; set-up: route oral; conditions: in vivo; in short: as §5
Mus musculus [42] = assay: Analgesic activity against p-benzoquinone-induced abdominal constriction in Swiss albino mouse assessed as number of writhings at 100 mg/kg, po; format: functional, Abdomen; in short: as §1
Mus musculus [43] = assay: Antiinflammatory activity against carrageenan-induced paw edema in Swiss albino mouse assessed as swelling thickness at 25 mg/kg, po after 180 mins; format: functional; in short: as §3
Mus musculus [44] = assay: Inhibition of p-benzoquinone-induced writhing in Swiss albino mouse at 25 mg/kg, po relative to control; format: functional; in short: as §6
Mus musculus [45] = assay: Inhibition of carrageenan-induced paw edema in Swiss albino mouse at 100 mg/kg, po after 270 mins relative to control; format: functional; conditions: 4.5 h; in short: as §3

## CCSc1nc(-c2ccc(Cl)cc2)n[nH]1
Mus musculus [1]
  Activity: 44.8
Mus musculus [2]
  inhibition in vivo at 50 mg/kg: 26.5%
Mus musculus [3]
  Activity: 45.1
Mus musculus [4]
  inhibition in vivo at 200 mg/kg: 2.6%
Mus musculus [5]
  Activity: 74.2 10^-2mm
Mus musculus [6]
  inhibition in vivo at 25 mg/kg: 16.9%
Mus musculus [7]
  Activity: Active
Mus musculus [8]
  inhibition in vivo at 100 mg/kg: 35.8%
Mus musculus [9]
  Activity: Non-toxic
Mus musculus [10]
  Activity: 39.1 10^-2mm
Mus musculus [11]
  inhibition in vivo at 200 mg/kg: 12.8%
Mus musculus [12]
  inhibition in vivo at 200 mg/kg: 3.4%
Mus musculus [13]
  inhibition in vivo at 50 mg/kg: 27.3%
Mus musculus [14]
  Activity: 45.9 10^-2mm
Mus musculus [15]
  Activity: Non-toxic
Mus musculus [16]
  inhibition in vivo at 25 mg/kg: 17.1%
Mus musculus [17]
  Activity: 63.5 10^-2mm
Mus musculus [18]
  Activity: 40.7 10^-2mm
Mus musculus [19]
  inhibition in vivo at 100 mg/kg: 25.8%
Mus musculus [20]
  Activity: 45.8 10^-2mm
Mus musculus [21]
  Activity: 59.7 10^-2mm
Mus musculus [22]
  inhibition in vivo at 25 mg/kg: 15.9%
Mus musculus [23]
  inhibition in vivo at 25 mg/kg: 13.7%
Mus musculus [24]
  inhibition in vivo at 100 mg/kg: 23.4%
Mus musculus [25]
  inhibition in vivo at 200 mg/kg: 2%
Mus musculus [26]
  Activity: 44.2 10^-2mm
Mus musculus [27]
  Activity: 43.1 10^-2mm
Mus musculus [28]
  Activity: 38.2 10^-2mm
Mus musculus [29]
  Activity: 63.5 10^-2mm
Mus musculus [30]
  inhibition in vivo at 100 mg/kg: 28.5%
Mus musculus [31]
  Activity: 34.2
Mus musculus [32]
  Activity: 59.9 10^-2mm
Mus musculus [33]
  Activity: 51.8 10^-2mm
Mus musculus [34]
  Activity: Non-toxic
Mus musculus [35]
  Activity: 43.2 10^-2mm
Mus musculus [36]
  Activity: Active
Mus musculus [37]
  inhibition in vivo at 50 mg/kg: 29.3%
Mus musculus [38]
  inhibition in vivo at 50 mg/kg: 33.5%
Mus musculus [39]
  Activity: 34.3 10^-2mm
Mus musculus [40]
  inhibition in vivo at 50 mg/kg: 40.1%
Mus musculus [41]
  Activity: Non-toxic
Mus musculus [42]
  Activity: 33.8
Mus musculus [43]
  Activity: 49.9 10^-2mm
Mus musculus [44]
  inhibition in vivo at 25 mg/kg: 12.3%
Mus musculus [45]
  inhibition in vivo at 100 mg/kg: 30.8%
